Bioassay records as filed in PubChem BioAssay.
UCH37 inh: human UCH37 deubiquitinating enzyme inhibition. purified proteasome/UCH37, Ub-AMC cleavage fluorescence. inhibition, % (test concentration not listed). actives 0.33% (n = 330,000). AID 588478;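 active = mean inhibition over replicate wells above about 20%, limit read from the data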;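 also: 0% = compound-free wells with enzyme and 100% = wells lacking proteasome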
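system = Proteasome-associated human UCH37 deubiquitinase | amount = 0.15 nM proteasome as dispensed | medium = pH 7.4 Tris-HCl (50 mM) with ovalbumin, ATP-MgCl2, DTT | incubation = 30 min preincubation with enzyme, 25 min cleavage at room temperature | detection = AMC fluorescence 355/460 nm | read-out basis = percent inhibition | controls = no-proteasome and no-compound wells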
JMJD2C inh: human JMJD2C demethylase inhibition; Q9H3R0; GST-JMJD2C(1-420) H3K9me3 demethylation, DELFIA europium; inhibition, % at 2.35 µM; actives 0.069% (n = 330,000);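 active = more than half of a compound's replicate wells show inhibition beyond 50%, single wells judged on their own value; inconclusive = some, but no more than half, of replicates pass 50% inhibition; inactive = no replicate passes 50% inhibition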;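 also: signal counts dimethyl H3K9 product captured on neutravidin plate; 0% = median of DMSO wells and 100% = 0.3 times that DMSO median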
A3G deaminase: APOBEC3G (human) deaminase inhibition. Q9HC16. recombinant A3G, ssDNA deamination FAM/TAMRA fluorescence. inhibition, % at 20 µM. actives 0.28% (n = 330,000). AID 493012;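 active = inhibition of at least 40% at 20 µM, with no more than 30% in the related APOBEC3A deaminase screen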;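 also: plate controls were DMSO wells with A3G for no effect and wells lacking A3G enzyme for full effect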
Target sequence (Q9HC16 whole entry, looked up): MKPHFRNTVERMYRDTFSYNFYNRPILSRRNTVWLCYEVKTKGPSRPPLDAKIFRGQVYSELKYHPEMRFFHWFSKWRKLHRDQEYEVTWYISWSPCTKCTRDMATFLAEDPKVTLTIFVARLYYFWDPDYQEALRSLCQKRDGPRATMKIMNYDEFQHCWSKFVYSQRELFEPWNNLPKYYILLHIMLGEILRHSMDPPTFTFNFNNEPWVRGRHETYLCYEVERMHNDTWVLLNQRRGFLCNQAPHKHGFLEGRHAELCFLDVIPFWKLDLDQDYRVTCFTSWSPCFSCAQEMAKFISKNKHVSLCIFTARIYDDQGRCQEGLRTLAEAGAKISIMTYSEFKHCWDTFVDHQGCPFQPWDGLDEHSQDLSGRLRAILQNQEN
A3A deaminase: inhibitors of human APOBEC3A DNA deaminase; P31941; recombinant A3A, FAM/TAMRA ssDNA deamination fluorescence; inhibition, % at 20 µM; actives 0.41% (n = 330,000); AID 493011;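 active = at least 40% inhibition at 20 µM here, with at most 30% in a related deaminase screen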;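 also: plate controls were A3A with DMSO for no effect and wells lacking A3A enzyme for full effect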
Target sequence (P31941 whole entry, looked up): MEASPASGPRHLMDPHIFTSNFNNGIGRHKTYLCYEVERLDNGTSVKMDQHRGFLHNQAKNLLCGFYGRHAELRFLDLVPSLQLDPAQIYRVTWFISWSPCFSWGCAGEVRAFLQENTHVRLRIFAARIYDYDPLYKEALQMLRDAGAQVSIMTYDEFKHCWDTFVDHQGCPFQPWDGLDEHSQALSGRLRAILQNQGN
A3G conf: APOBEC3G (human) deaminase inhibition, confirmed. shares compounds with A3G deaminase. recombinant A3G ssDNA deaminase, UDG/FAM-TAMRA fluorescence. inhibition, % at 20 µM. actives 72% (n = 890). AID 493152;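 active = inhibition reaching a set limit in any replicate at 20 µM, the limit being 80% of the first screen's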
UDG A3G counter: E. coli UDG inhibition in APOBEC3G counter-screen; shares compounds with A3G deaminase; UDG counterscreen, FAM/TAMRA oligo fluorescence; inhibition, % at 20 µM; 710 tested, under 10 active; AID 504715;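 active = compounds giving 40% or more inhibition at 20 µM in any one of the three replicates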;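 also: plate controls were DMSO wells with UDG and oligo for no effect and DMSO wells lacking both for full effect; inhibitors lower the FAM signal released by uracil excision and alkaline cleavage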
* hit, by the source's call; i = inactive; ? = inconclusive; / = not tested or not shown. An excerpt weighted towards active compounds, which were near 0.97% of everything screened.

SMILES | UCH37 inh | JMJD2C inh | A3G deaminase | A3A deaminase | A3G conf | UDG A3G counter
COc1ccc(OC)c(CCNC(=O)Cn2sc3nc(C)cc(C)c3c2=O)c1 | 12 | 6 | 63* | 0 | 78* | /
COc1ccccc1NC(=O)C(=NO)C(C)=NO | 3 | / | / | / | / | /
COCCCn1c(=NC(=O)c2ccccc2)c(C#N)cc2c(=O)n3cccc(C)c3nc21 | i | -7 | 46* | -4 | 1 | -5
Cc1cc(-c2n[nH]c(=S)n2/N=C/c2cccc(O)c2)n[nH]1 | / | 1 | 49* | -1 | 82* | -4
CCOC(=O)c1sc(NC(=O)CSc2nc(C)cc(C)n2)c(C#N)c1C | 6 | 1 | -4 | 5 | / | /
c1ccc(CCc2nn3c(C4COc5ccccc5O4)nnc3s2)cc1 (stereo not given) | 1 | 2 | 48* | 2 | 31* | 3
COc1ccc(C(C)=NNC(=O)c2nnn(-c3nonc3N)c2-c2cccs2)cc1 | -247 | / | / | / | / | /
Cc1c(Cc2ccc3c(c2)OCO3)sc(NC(=O)C2CC2)c1C(N)=O | 3 | 8 | 48* | 0 | 31 | /
COc1cc(/C=N/n2c(COc3ccccc3)n[nH]c2=S)cc(Br)c1O | / | -18 | 46* | 1 | 70* | -2
Cc1cccc(NC(=O)CCC(=O)NN=Cc2ccco2)c1C | 0 | / | / | / | / | /
COc1cccc2c1C(=O)c1ccc3ccccc3c1C2=O | 2 | -9 | 65* | -10 | 22* | -3
Cc1cccc(CSc2ncnc3nc[nH]c23)c1 | 4 | -7 | 0 | 1 | / | /
CC(C)c1ccc2[nH]c3c(c2c1)CCCC3=NNC(=O)c1ccncc1 | 5 | / | / | / | / | /
Cc1ccc(-c2n[nH]c(=S)n2C)cc1 | 1 | 3 | / | / | / | /
CC(C)(C)C(=O)ON=C(N)c1ccc(-c2csnn2)cc1 | 2 | / | / | / | / | /
COCCCn1c(=O)c2ccccc2n(CC(=O)NCCC2=CCCCC2)c1=O | 5 | -1 | -7 | -3 | / | /
CN1CCN(C(=S)C(=O)Nc2ccc(Br)cc2)CC1 | 2 | 27 | 80* | 6 | 70* | -2
N#CCCn1cc(C=NNC(N)=S)c(-c2ccccc2)n1 | 2 | / | / | / | / | /
CCN1CCN(c2nc(-c3ccccc3Cl)nc3ccccc23)CC1 | 2 | -26 | 44* | -5 | -1 | -4
Oc1ccc(-c2nc(=S)[nH][nH]2)cc1 | -3 | -2 | 64* | -3 | 90* | -1
CCn1c(C)c(CS(=O)(=O)c2ccccc2)[nH]c1=O | 6 | -6 | 49* | 0 | 87* | -3
CCOc1ccc(C=Nn2cc(-c3ccccc3)[nH]c2=S)cc1 | 1 | / | / | / | / | /
O=C(CCC(=O)OCC(=O)c1ccc(Cl)cc1Cl)Nc1cccc2cccnc12 | 1 | ? | 54* | -2 | -4 | -1
Cc1cc(C)c2c(=O)n(CC(=O)NC3CCCC3)sc2n1 | 4 | 3 | 51* | -2 | 83* | -1
COc1cc(C=Nn2cnnc2)ccc1Oc1nc(Cl)ncc1F | 4 | / | / | / | / | /
SMILES | UCH37 inh | JMJD2C inh | A3G deaminase | A3A deaminase | A3G conf | UDG A3G counter
CCOC(=O)N1CCc2c(sc(NC(=O)CN3CCOCC3)c2C#N)C1 | 4 | 13 | 10 | 3 | / | /
O=C(CC1(O)C(=O)Nc2ccccc21)c1ccccc1O (stereo not given) | -4 | 4 | -5 | -1 | / | /
Cc1oc2c(c1C(=O)c1ccc(Cl)cc1)C(=O)C(=O)c1ccccc1-2 | / | -6 | / | / | / | /
Cn1c(-c2sc3ccccc3c2Cl)n[nH]c1=S | 2 | -2 | 41* | -3 | 63* | -2
CC(C)(C)C=NNC(=O)CNC(=O)c1ccc2c(c1)OCCO2 | -1 | / | / | / | / | /
COc1ccc(OC)c(NC(=O)CCCc2ccccc2)c1 | 3 | -6 | -7 | -1 | / | /
O=C1OC2(c3ccccc31)c1ccccc1-c1ccccc12 | 1 | / | / | / | / | /
Cc1cc(-c2n[nH]c(=S)n2/N=C/c2sccc2C)n[nH]1 | / | -4 | 57* | -4 | 86* | 17
O=C(c1ccco1)N1CCN(S(=O)(=O)N2CCOCC2)CC1 | 2 | 2 | -7 | -2 | / | /
Cc1[nH]c(=S)c(C#N)c(C)c1CCC#N | 9 | -7 | 65* | -5 | 90* | -5
CCC(=O)N1CCc2cc(S(=O)(=O)N3CCN(c4cc(Cl)ccc4C)CC3)ccc21 | 1 | -4 | 58* | -2 | -2 | 1
CC(=O)N(/N=C1\Sc2ccccc2C1=O)c1cccc(C)c1 | / | 1 | 4 | 5 | / | /
Cc1ccc(-n2c(CCc3nc4ccccc4[nH]3)n[nH]c2=S)cc1 | 0 | -8 | 52* | 4 | 27 | /
Cc1ccc(-n2c(SCC(=O)NCC3CCCO3)nc3ccccc3c2=O)cc1C (stereo not given) | 3 | 0 | -8 | -4 | / | /
Cc1ccc(C=NNC(=O)C2CC(=O)N(c3ccccc3)C2)o1 (stereo not given) | 8 | / | / | / | / | /
Cc1ccsc1/C=N/n1c(-c2ccncc2)n[nH]c1=S | / | 15 | 52* | -11 | 75* | -3
COCCCN(CCCN)Cc1ccco1 | 4 | 4 | 71* | -2 | 20 | 4
CC1=CC(C)(C)N(C(=O)c2ccccc2)c2ccccc21 | 2 | -4 | -4 | -3 | / | /
Cc1cc(=S)[nH]c2c(C)cccc12 | 4 | 5 | 79* | -2 | -1 | -6
COC(=O)c1ccc2c(c1)nc(C)n2CCO | 0 | -20 | -4 | -4 | / | /
Nc1cc(S(=O)(=O)Nc2cc(Cl)ccc2Cl)ccc1N1CCOCC1 | 3 | 6 | 48* | 1 | 34* | 6
Nn1c(COc2ccc(Cl)cc2)n[nH]c1=S | 2 | 3 | 53* | 1 | 58* | 3
CCCCOc1ccc(C(=O)NN=Cc2ccc(OCCN3CCCCC3)c(OC)c2)cc1 | 2 | / | / | / | / | /
CCOC(=O)/C=C(\C)Sc1cc(=O)oc2ccccc12 | 6 | -22 | -3 | 0 | / | /
CN1CCC(N(C)S(=O)(=O)c2ccc(NC(=O)COc3ccc(Cl)cc3)cc2)CC1 | 5 | / | 1 | 3 | / | /
SMILES | UCH37 inh | JMJD2C inh | A3G deaminase | A3A deaminase | A3G conf | UDG A3G counter
CC(=O)Oc1oc(-c2ccccc2)nc1C=Nc1ccc(N(C)C)cc1 | 5 | 13 | -5 | -4 | / | /
CN(N=C/C=C/c1ccccc1)C1=NS(=O)(=O)c2ccccc21 | -8 | / | / | / | / | /
Nn1c(C2COc3ccccc3O2)n[nH]c1=S (stereo not given) | 4 | -6 | 60* | -5 | 83* | -2
CC(C)OC(=O)c1ccc2nc3ccccc3nc2c1 | 5 | 4 | 64* | -1 | -2 | 2
COc1ccc(OCc2n[nH]c(=S)n2Cc2ccco2)cc1 | 1 | 22 | 43* | -3 | 72* | 10
Cc1cc(C(=O)NN=Cc2c[nH]c3ccccc23)c(C)o1 | 6 | / | / | / | / | /
COC(=O)c1ccccc1NC(=O)c1cc[n+]([O-])cc1 | 2 | -4 | -4 | -2 | / | /
COc1cc(CNCCNC(=O)c2nonc2N)ccc1OCc1ccc(Cl)cc1 | 4 | -8 | 79* | -7 | -2 | -6
